The text below walks through data of ChEMBL document CHEMBL2385015, “Alkaloids and polyketides from Penicillium citrinum, an endophyte isolated from the Moroccan plant Ceratonia siliqua” (J Nat Prod, 2013).

Molecules are shown by their SMILES. pIC50: −log10 of the molar value. The source made the active and inactive calls. The rule behind the calls is not given here.

The test system of one assay is Staphylococcus aureus. Put plainly: Antibacterial activity against Staphylococcus aureus ATCC 29213 at 64 ug/mL by broth microdilution method. In kind it is functional, organism-based.
In the next assay the test system is L5178Y. The assay can be described thus: Cytotoxicity against mouse L5178Y cells by MTT assay. Type of assay: functional, cell-based. The gist of the method:
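Growth of L5178Y mouse lymphoma cells measured by MTT (microculture tetrazolium) assay relative to untreated controls. Medium with 0.1% EGMME–DMSO served as negative control and the depsipeptide kahalalide F as positive control.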
In general terms: Tetrazolium dyes change colour on reduction, which living cells bring about.

The subject of a further assay is Escherichia coli. The assay can be described thus: Antibacterial activity against Escherichia coli ATCC 25922 at 64 ug/mL by broth microdilution method. Type of assay: functional, organism-based.
A further assay deals with Streptococcus pneumoniae. Put plainly: Antibacterial activity against Streptococcus pneumoniae ATCC 49619 at 64 ug/mL by broth microdilution method. Type of assay: functional, organism-based. (Dilution methods test growth across graded concentrations, often in twofold steps.)

For orientation: pIC50 means the negative decadic logarithm of the IC50, by convention in mol/L. Consider `COc1cc(O)c(C)c2cc(C)ncc12`, for which the result in the assay on Staphylococcus aureus, in the assay with Escherichia coli and in the assay on Streptococcus pneumoniae was inactive. In the assay on L5178Y, the pIC50 is under 5.00.

Take `CC(=O)c1c(CC(=O)O)cc(O)c(C)c1O`: the result with Staphylococcus aureus, in the assay with Escherichia coli and with Streptococcus pneumoniae was inactive. The pIC50 in the assay with L5178Y is under 5.00.

`C[C@@H]1C[C@@](C)(O)Cc2ccc(CO)c(/C=C/C=C/C(=O)O)c21`: the result in the assay with Staphylococcus aureus, in the assay on Escherichia coli and in the assay on Streptococcus pneumoniae was inactive. Moreover, in the assay with L5178Y, the pIC50 is under 5.00.

`COc1cc(O)c(C)c2c1[C@@H](c1ccc3n1C(=O)c1c-3[nH]c3ccccc3c1=O)O[C@@H](C)C2` [CITRIQUINOCHROMAN]: the result in the assay on Staphylococcus aureus, in the assay with Escherichia coli and in the assay with Streptococcus pneumoniae was inactive. The same molecule had a pIC50 in the assay on L5178Y of 5.21.

In the case of `O=C1c2c([nH]c3ccccc3c2=O)C2CCCN12` (centres undefined), the outcome in the assay on Staphylococcus aureus, in the assay with Escherichia coli and in the assay on Streptococcus pneumoniae was inactive. This molecule also gave a pIC50 in the assay with L5178Y of under 5.00.

Regarding `CC1=C[C@H](O)[C@H]2C[C@@H](CO)C[C@@H](C)[C@@H]2[C@H]1/C=C/C=C/C(=O)O`, the outcome in the assay on Staphylococcus aureus, in the assay with Escherichia coli and in the assay with Streptococcus pneumoniae was inactive. The molecule further gave a negative-log IC50 (pIC50) in the assay with L5178Y of under 5.00.
